An excerpt weighted towards active compounds, which were near 2.5% of everything screened.
Fh CTSL1 inh: cathepsin L1 inhibition, PFM18AAP counter-screen. recombinant F. hepatica cathepsin L1, Z-Leu-Arg-MCA fluorescence. inhibition, % at 5.96 µM. actives 0.49% (n = 300,000). AID 1906;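 active = inhibition above the mean of all tested compounds plus 3 SD, set per screening campaign, cut at about 17% in these data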;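 also: 0% = plate median of test compound wells and 100% = 1 µM Z-Phe-Ala-diazomethylketone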
TDP2 inh: TDP2 (human) inhibition, absorbance primary screen | recombinant TDP2, T5PNP hydrolysis, p-nitrophenol absorbance 415 nm | AID 720702 | actives 0.34% (n = 370,000) | inhibition, % at 12.8 µM;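 active = inhibition above the mean of all tested compounds plus 3 SD, set per campaign, cut at about 25% in these data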;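 also: 0% = DMSO with enzyme and 100% = buffer with substrate but no TDP2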
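System: recombinant human TDP2 / Amount: 120 nM TDP2 per well / Also added: 5 mM T5PNP chromogenic substrate / Doses: 12.8 µM single point, 1% DMSO / Incubation: 2 h at 37 °C / Detection: p-Nitrophenol epi absorbance / Evaluation: % inhibition relative to enzyme-containing and enzyme-free wells / Repeats: singlicate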
GSTO1 counter: GSTO1 inhibition, counter-screen for RBBP9 inhibitors; P78417; inhibition, % at 5.96 µM; recombinant GSTO1, activity-based probe fluorescence polarization; actives 1.1% (n = 300,000);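 active = inhibition above the campaign mean inhibition plus 3 SD, cut at about 35% in these data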;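 also: 0% = GSTO1-1 with DMSO and 100% = wells lacking GSTO1-1 enzyme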
Target sequence (P78417 whole entry, looked up): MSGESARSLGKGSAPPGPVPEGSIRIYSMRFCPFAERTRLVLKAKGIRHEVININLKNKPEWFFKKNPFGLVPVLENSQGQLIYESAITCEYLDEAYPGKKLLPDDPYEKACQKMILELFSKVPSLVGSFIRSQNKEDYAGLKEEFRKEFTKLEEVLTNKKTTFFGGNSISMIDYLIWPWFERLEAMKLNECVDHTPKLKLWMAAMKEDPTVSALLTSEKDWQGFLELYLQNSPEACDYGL
PAD4 FP inh: blocks human protein arginine deiminase 4; Q9UM07; recombinant PAD4, RCA probe fluorescence polarization; inhibition, % at 6.36 µM; actives 0.41% (n = 330,000); AID 485272;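 active = percent inhibition above a cutoff equal to the mean of all tested compounds plus 3 SD, cut at about 15% in these data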;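 also: 0% = PAD4 with RCA probe and DMSO and 100% = probe without PAD4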
PRMT1 FP inh: PRMT1 (human) inhibition, primary screen. actives 1.3% (n = 370,000). recombinant PRMT1, activity-based probe fluorescence polarization. AID 652257. inhibition, % at 2.79 µM;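 active = inhibition above about 21% made by adding two undisclosed values, limit read from the data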
Target sequence (Q99873 whole entry, looked up): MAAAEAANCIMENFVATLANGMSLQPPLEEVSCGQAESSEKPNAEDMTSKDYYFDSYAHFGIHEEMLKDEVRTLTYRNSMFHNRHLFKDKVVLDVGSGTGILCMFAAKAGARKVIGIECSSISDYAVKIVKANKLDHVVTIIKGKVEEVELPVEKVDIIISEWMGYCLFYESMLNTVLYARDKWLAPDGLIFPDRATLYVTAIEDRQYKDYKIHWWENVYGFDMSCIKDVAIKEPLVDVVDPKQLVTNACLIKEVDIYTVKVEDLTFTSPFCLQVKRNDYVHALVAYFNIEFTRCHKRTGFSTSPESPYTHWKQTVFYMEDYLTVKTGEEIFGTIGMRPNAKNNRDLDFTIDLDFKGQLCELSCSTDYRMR
PRMT1 confirm: PRMT1 (human) inhibition, FP confirmation; recombinant His-PRMT1, activity-based probe fluorescence polarization; AID 687036; actives 42% (n = 3,300); inhibition, % at 2.79 µM; shares compounds with PRMT1 FP inh;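 active = mean inhibition across replicates above the hit cutoff derived for the earlier primary screen, cut at about 22% in these data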
* hit, by the source's call; nt = no result given.

SMILES	Fh CTSL1 inh	TDP2 inh	GSTO1 counter	PAD4 FP inh	PRMT1 FP inh	PRMT1 confirm
Cc1ccc(NNC(N)=S)cc1Cl	2	-16	-2	7	28*	3
Cc1nc(SCC(N)=O)[nH]c(=O)c1C	nt	9	nt	nt	0	nt
CCOC(=O)c1ccc(NC(=O)CC2Sc3ncnn3C2=O)cc1 (centres undefined)	-1	1	0	-1	55*	69*
Cc1ccc(-c2c3c([nH]c(=S)c2C#N)CCCC3)o1	9	8	15	6	50*	31*
S=c1nccc(-c2ccc(Cl)cc2)[nH]1	-2	-6	-3	12	26*	27*
O=C(CSc1nc2ccccc2s1)Nc1cc(C(=O)O)cc(C(=O)O)c1	-6	13	-12	1	42*	58*
CC(C)c1ccc(/C=N/n2c(-c3ccccc3)n[nH]c2=S)cc1	4	-22	3	-1	51*	21*
CCOC(=O)NC1c2ccccc2Oc2ccccc21	2	2	12	-2	7	nt
CCOC(=O)C1=C(C)Nc2ccc(C)cc2S1	-2	3	5	5	42*	14
O=C(CSc1nnc(-c2cccnc2)n1Cc1ccco1)N1c2ccccc2Sc2ccccc21	3	-7	-1	-2	40*	16
O=C(Nc1ccc2c(c1)OCO2)O[C@@H]1CC[C@@]23CCCN2C(=O)CCC[C@H]3C1	nt	3	nt	nt	-3	nt
Cc1ccc(CN(CC2CCCO2)C(=O)CN2C(=O)C(C(C)C)Oc3ccccc32)o1 (centres undefined)	1	2	5	1	32*	12
COc1ccc(C(=O)C[n+]2ccc3c(c2)nc(Cc2ccccc2)n3C)cc1	nt	-4	nt	nt	29*	6
C[C@@H]1/C=C/CC(=O)N2[C@H](CC(=O)N[C@@H]1c1ccccc1)C[C@@H](C)[C@H]2c1ccccc1	nt	3	nt	nt	8	nt
Nc1sc2c(c1C(=O)c1ccccc1)CCCC2	2	2	6	-4	12	nt
O=c1c2ccccc2nc(SCc2nnc(-c3ccccc3Br)o2)n1Cc1ccco1	-1	12	-2	6	69*	58*
CCC(=O)Nc1ccc2c(c1)C(=O)N(C)[C@@H]1CC[C@@H](CC(=O)NCc3ccc(OC)cc3)O[C@H]1CO2	nt	-7	nt	nt	5	nt
Cc1cc(NS(=O)(=O)c2ccc(NC(=O)CSc3nnc(-c4ccncc4)n3Cc3ccco3)cc2)nc(C)n1	nt	-2	nt	nt	33*	-1
CC(=O)OCC(=O)N1CCN(C(=O)C(=O)c2cccc(C(F)(F)F)c2)CC1	nt	-5	nt	nt	1	nt
Nn1c(SCc2cn3ccccc3n2)nnc1-c1ccncc1	2	9	-3	-2	-1	nt
O=C(NCc1ccco1)/C(=C\c1cccs1)NC(=O)c1cccs1	0	-3	3	0	-1	nt
O=C(O)c1cccc(-c2ccc(/C=N/NC(=O)c3cccnc3)o2)c1	3	2	-1	1	5	nt
Cc1ccc(/C=C2\CC(C)CC3=C2NC(=S)NC3c2ccc(C)cc2)cc1 (centres undefined)	3	-12	1	0	38*	30*
Cc1ccc(N2C(=O)CC(Sc3nccc(C)n3)C2=O)cc1 (centres undefined)	3	-7	6	-4	4	nt
O=C1C(=Cc2ccccc2O)SC(=S)N1CCCN1CCOCC1	nt	-6	nt	nt	68*	83*
SMILES	Fh CTSL1 inh	TDP2 inh	GSTO1 counter	PAD4 FP inh	PRMT1 FP inh	PRMT1 confirm
O=c1c2ccccc2[nH]n1[C@@H](Cc1ccccc1)Cn1cc(-c2ccc(-c3ccccc3)cc2)nn1	nt	5	nt	nt	8	nt
CCCCCCC(=O)N(O)C1CC(=O)N(c2ccc(C)cc2)C1=O (centres undefined)	-8	-14	-1	-2	87*	91*
CC(C)C[C@H]1COc2ccc(Cl)cc2S(=O)(=O)N1Cc1cn(Cc2ccc(C(F)(F)F)cc2)nn1	nt	-14	nt	nt	-2	nt
S=c1[nH]c(-c2ccc(Cl)cc2)cs1	-4	8	5	-1	31*	54*
CC(C)(C)NC(=O)C(c1ccccc1)n1c(=O)c(-c2ccco2)nc2ccccc21 (centres undefined)	nt	12	nt	nt	26*	16
CC(C)N1Cc2nnn(Cc3ccc(F)cc3)c2-c2cc(F)ccc2S1(=O)=O	nt	-2	nt	nt	1	nt
Cc1cc(C)c2sc(N(CCN(C)C)C(=O)CCS(=O)(=O)c3ccccc3)nc2c1	14	8	2	4	2	nt
Cc1nnc(NC(=O)CCSCCC(=O)Nc2nnc(C)s2)s1	0	-7	2	0	29*	30*
CCN(CC)S(=O)(=O)c1cccc(-c2n[nH]c(=S)n2/N=C/c2ccc(OC(F)F)cc2)c1	4	-12	0	2	51*	34*
COc1ccc(NC(=O)c2ccc(NC(=O)CN3CCN(c4ccc(O)cc4)CC3)cc2)cc1	nt	-23	nt	nt	34*	7
Nc1[nH]c(C(=O)c2ccccc2)c(-c2ccccn2)c1C(=O)c1c[nH]c2ccc(Br)cc12	nt	7	nt	nt	27*	2
Oc1cc2c(cc1O)[C@H]1c3ccc(O)c(O)c3OC[C@@]1(O)C2	nt	3	nt	7	43*	38*
CN1c2ccccc2Sc2cc(N)ccc21	0	-4	11	-7	29*	11
Nc1ccc(S(=O)(=O)c2ccccc2)nc1	2	-1	7	1	0	nt
CC(C)C1Oc2ccccc2N(CC(=O)N(Cc2ccccn2)CC2CCCO2)C1=O (centres undefined)	3	-3	4	1	-1	nt
COC(=O)C1=C(C)N(Cc2ccccc2C(F)(F)F)C(=NCc2ccccc2)NC1c1cccc(F)c1 (centres undefined)	nt	-7	nt	nt	7	nt
CCCc1nc2c(sc3nc4c(cc32)COC(C)(C)C4)c(=O)n1Cc1ccco1	2	-6	3	-2	30*	9
Cc1ccc(C2OC34CCCCCC3C(C#N)(C(=N)O4)C2(C#N)C#N)cc1 (centres undefined)	-2	-1	-3	2	0	nt
NC(=O)c1ccccc1NC(=O)CSC1=NCCS1	1	-4	35	3	27*	53*
CCn1c(=O)n(CC(=O)N2CCCC2)c(=O)c2ccccc21	nt	5	nt	nt	0	nt
COc1ccc(C)cc1N	nt	2	nt	nt	3	nt
Cc1ccn2c(=O)nc(SCC(=O)N3CCCCC3)nc2c1	-2	-3	12	-1	2	nt
Cc1ccc(N2C(=O)CC(Sc3cccs3)C2=O)cc1 (centres undefined)	-3	-7	-5	15	66*	51*
O=C(NC1C(=O)NNC1c1ccccc1)c1ccccc1 (centres undefined)	-2	15	8	-11	5	nt
CCC(C)N(C(=O)c1oc(=O)c2ccccc2c1-c1ccc(C)cc1)C(C)CC (centres undefined)	nt	1	nt	nt	0	nt
CCCN1CCN(C(=S)NCc2ccc(Cl)cc2)CC1	0	10	6	-2	-1	nt
O=C(CSc1nnc(-c2ccccn2)n1-c1ccc(Cl)cc1)Nc1cccc2ccccc12	nt	-4	nt	nt	-1	nt

Screening results: PubChem, The Scripps Research Institute Molecular Screening Center
